Data on 15 compounds can be found in ChEMBL document CHEMBL3352099, “Anti-osteoporotic and antioxidant activities of chemical constituents of the aerial parts of Ducrosia ismaelis” (Bioorg Med Chem Lett, 2014).

Where only a bound is given, the exact number is not on record here.

Series [1] in a line: Antioxidant activity assessed as AAPH-induced peroxyl radical scavenging activity by oxygen radical absorbance assay. The format is physicochemical. In short, it runs like this: (§1)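 Peroxyl radical scavenging measured by ORAC, a hydrogen atom transfer assay. Compounds tested at 1-10 µM. Values expressed as µM Trolox equivalents (TE).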
Series [2] is described as follows: Antioxidant activity assessed as AAPH-induced peroxyl radical scavenging activity at 10 uM by oxygen radical absorbance assay relative to trolox. The series is classed as physicochemical. In a few lines:
as §1

Series [3] can be described thus: Antioxidant activity assessed as reduction of Cu2+ to Cu+ at 10 uM by reduction assay relative to trolox. The format is physicochemical. In a few lines: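 Single electron transfer reducing-capacity assay measuring reduction of Cu2+ ions. Compounds tested at up to 10.0 µM. Values expressed as µM Trolox equivalents, as mean ± SD of three measurements.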
Series [4] has as its system RAW264.7. The series is described as follows: Antiosteoporotic activity in mouse RAW264.7 cells assessed as inhibition of RANKL-induced osteoclast formation after 5 days by TRAP assay relative to untreated control. The series is classed as functional, cell-based. In short, it runs like this: (§2)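 RAW 264.7 pre-osteoclast cells induced to form osteoclasts with RANKL. Compounds tested at concentrations up to 10 µM. TRAP activity is expressed as percent of the untreated control, as mean ± SD with n = 3. The untreated control (C) and the RANKL-treated control (TC) are both included.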

Series [5] concerns RAW264.7. The series is described as follows: Antiosteoporotic activity in mouse RAW264.7 cells assessed as inhibition of RANKL-induced osteoclast formation at 10 uM after 5 days by TRAP assay relative to untreated control. The format is functional. Details: scale not given: the % may be the effect or the level left. In short, it runs like this: as §2

`CC1=CC(=O)CC(C)(C)[C@H]1CC[C@@H](C)O[C@@H]1O[C@H](CO)[C@@H](O)[C@H](O)[C@H]1O`: in series [1], the Activity entry is recorded as “Dose-dependent effect”.
For `CC(C)=CCc1c(O)ccc(C(=O)/C=C/c2ccc(O)cc2)c1O` [ISOBAVACHALCONE], the Activity result in series [1] is on record as “Dose-dependent effect”. Moreover, the Ratio in series [2] is listed as > 20.
Turning to `COc1cc(/C=C/CO)ccc1O[C@@H]1O[C@H](CO)[C@@H](O)[C@H](O)[C@H]1O` [CONIFERIN], the Activity result in series [1] is “Dose-dependent effect”.
Take `OC[C@H]1O[C@@H](Oc2ccc3c(c2)OC[C@@]2(O)c4ccc(O)cc4O[C@@H]32)[C@H](O)[C@@H](O)[C@@H]1O`: in series [1], the Activity entry is on record as “Dose-dependent effect”. For the same compound, in series [2], the Ratio is given as > 20.
Regarding `COc1cc([C@H]2OC[C@H]3[C@@H]2CO[C@@H]3c2cc(OC)c(OC)c(OC)c2)cc(OC)c1O`, in series [1], the Activity entry is on record as “Dose-dependent effect”. In addition, the Ratio in series [3] was found to be 23.44.
For `COc1cc([C@H]2OC[C@H]3[C@@H]2CO[C@@H]3c2ccc(O[C@@H]3O[C@H](CO)[C@@H](O)[C@H](O)[C@H]3O)c(OC)c2)ccc1O`, the Activity entry in series [1] was “Dose-dependent effect”.
Take `O=c1oc2cc(O)ccc2c2oc3cc(O)ccc3c12` [COUMESTROL]: the Activity result in series [1] is “Dose-dependent effect”.
Consider `COc1cc([C@H]2OC[C@H]3[C@@H]2CO[C@@H]3c2cc(OC)c(O[C@@H]3O[C@H](CO)[C@@H](O)[C@H](O)[C@H]3O)c(OC)c2)cc(OC)c1O[C@@H]1O[C@H](CO)[C@@H](O)[C@H](O)[C@H]1O` [LIRIODENDRIN], for which the Activity result in the series on RAW264.7 [4] is “Dose-dependent effect”; with RAW264.7 [5], 106.05%; in series [1] it was “Dose-dependent effect”.
Turning to `COc1cc(O)c2c(=O)c(-c3ccc(O[C@@H]4O[C@H](CO)[C@@H](O)[C@H](O)[C@H]4O)cc3)coc2c1`, the Activity result in series [1] is recorded as “Dose-dependent effect”.
As to `COC(=O)/C=C\c1ccc(O)c(CC=C(C)C)c1`, the Activity result in the series on RAW264.7 [4] is “Dose-dependent effect”; with RAW264.7 [5] it was 85.05%; in series [1] it was “Dose-dependent effect”.
As for `O=c1c(-c2ccc(O)cc2)coc2cc(O[C@@H]3O[C@H](CO)[C@@H](O)[C@H](O)[C@H]3O)cc(O)c12` [GENISTIN], the Activity entry in series [1] is given as “Dose-dependent effect”. For the same compound, the Ratio in series [2] is recorded as 26.55.
For `O=C(c1ccc(O)cc1O[C@@H]1O[C@H](CO)[C@@H](O)[C@H](O)[C@H]1O)[C@H](O)Cc1ccc(O)cc1`, the Activity entry in series [1] is recorded as “Dose-dependent effect”.
Consider `O=c1c(-c2ccc(O[C@@H]3O[C@H](CO)[C@@H](O)[C@H](O)[C@H]3O)cc2)coc2cc(O)ccc12`, for which the Activity entry with RAW264.7 [4] was “Dose-dependent effect”; in the series on RAW264.7 [5], 104.77%; in series [1] it was “Dose-dependent effect”. In addition, the Ratio in series [2] was > 20.
As for `O=c1c(-c2ccc(O)cc2)coc2cc(O[C@@H]3O[C@H](CO)[C@@H](O)[C@H](O)[C@H]3O)ccc12` [DAIDZIN], in series [1], the Activity entry was “Dose-dependent effect”. Also, in series [2], the Ratio is reported as > 20.
Turning to `C=CCc1ccc(O[C@@H]2O[C@H](CO)[C@@H](O)[C@H](O)[C@H]2O)c(OC)c1` [CITRUSIN C], the Activity result in the series with RAW264.7 [4] is “Dose-dependent effect”; in the series on RAW264.7 [5], 100.93%; in series [1], “Dose-dependent effect”.
